Assay results published in ChEMBL document CHEMBL3124905, “Isothiocoumarin-3-carboxylic acid derivatives: synthesis, anticancer and antitrypanosomal activity evaluation” (Eur J Med Chem, 2014).

How the values were obtained:
Assay type in all cases: functional
MCF7 = experiment: Anticancer activity against human MCF7 cells assessed as cell growth at 100 uM after 48 hrs by SRB assay; conditions: MCF7, 48 h, read-out: Activity
Procedure, shortened: (§1)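 NCI one-dose primary screen on a three-line panel (breast MCF7, lung NCI-H460, CNS SF-268). Cells were inoculated and preincubated 24–48 h, then exposed to a single concentration of 10−4 M for 48 h. The endpoint was sulforhodamine B protein staining, and results are expressed as percent growth relative to untreated control cells. Negative values denote cytotoxicity.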

NCI-H460 = experiment: Anticancer activity against human NCI-H460 cells assessed as cell growth at 100 uM after 48 hrs by SRB assay; conditions: NCI-H460, 48 h, read-out: Activity; procedure, shortened: as §1
SF-268 = experiment: Anticancer activity against human SF268 cells assessed as cell growth at 100 uM after 48 hrs by SRB assay; conditions: SF-268, 48 h, read-out: Activity; procedure, shortened: as §1
[1] = tested on: Trypanosoma brucei brucei; experiment: Antitrypanosomal activity against bloodstream form of Trypanosoma brucei brucei strain 90-13 assessed as inhibition of parasite growth at 10 ug/ml after 72 hrs by resazurin reduction test; conditions: strain 90-13, 72 h
Procedure, shortened: (§2)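 Trypanosoma brucei brucei 90-13 bloodstream forms, grown in HMI9 with 10% FCS at 37 °C under 5% CO2. Log-phase parasites were seeded at 10^5 cells/mL with or without inhibitor, with stocks prepared in DMSO. After 72 h, resazurin was added and fluorescence was read at 530/590 nm after a further 4 h. Percent growth inhibition was calculated versus drug-free parasites, with DMSO as control.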

[2] = tested on: Trypanosoma brucei brucei; experiment: Antitrypanosomal activity against bloodstream form of Trypanosoma brucei brucei strain 90-13 assessed as inhibition of parasite growth at 1 ug/ml after 72 hrs by resazurin reduction test; conditions: strain 90-13, 72 h; procedure, shortened: as §2
CCRF-CEM = experiment: Growth inhibition of human CCRF-CEM cells after 48 hrs by SRB assay
Procedure, shortened: (§3)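 NCI five-dose assay against the ~60-cell-line panel (nine cancer types). Tenfold dilutions from 10−4 to 10−8 M were used with continuous 48-h exposure and SRB absorbance readout. Percent growth was computed from time-zero, control and treated absorbances. GI50 is the concentration giving 50% lower net protein increase than controls. Values not reached are reported as beyond the tested range.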

[3] = Growth inhibition of human HOP92 cells after 48 hrs by SRB assay; conditions: HOP-92, 48 h; procedure, shortened: as §3
SR = experiment: Growth inhibition of human SR cells after 48 hrs by SRB assay
Procedure, shortened: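 NCI ~60-cell-line five-dose screen. Cells were preincubated 24-48 h, then given compound at 10-fold dilutions from 10^-4 to 10^-8 M with 48 h continuous exposure. SRB protein stain was read by absorbance at time zero, in untreated control and with drug. GI50 was derived from [(Ti-Tz)/(C-Tz)]x100=50, TGI from Ti=Tz, and LC50 from [(Ti-Tz)/Tz]x100=-50.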

KM12 = experiment: Growth inhibition of human KM12 cells after 48 hrs by SRB assay; conditions: KM12, 48 h; procedure, shortened: as §3
MDA-MB-435 = experiment: Growth inhibition of human MDA-MB-435 cells after 48 hrs by SRB assay; conditions: MDA-MB-435, 48 h; procedure, shortened: as §3

| Compound | growth at 100 µM (MCF7) [%] | growth at 100 µM (NCI-H460) [%] | growth at 100 µM (SF-268) [%] | inhibition at 10 µg/mL [1] [%] | inhibition at 1 µg/mL [2] [%] | further results |
| --- | --- | --- | --- | --- | --- | --- |
| O=C(Nc1nccs1)c1cc2ccccc2c(=O)s1 | 91 | 93 | 90 | – | – | – |
| O=C(Nc1cccc(C(F)(F)F)c1)c1cc2ccccc2c(=O)s1 | – | – | – | -7.12 | 5.78 | – |
| COc1ccc2cc(C(=O)Nc3ccc(O)cc3)sc(=O)c2c1OC | – | – | – | – | – | GI50 (CCRF-CEM): 5.62 µM; TGI (CCRF-CEM; read-out: pTGI (converted)): > 100 µM; GI50 [3]: 17.8 µM; TGI ([3]; read-out: pTGI (converted)): 95.5 µM; GI50 (SR): 3.47 µM; TGI (SR; read-out: pTGI (converted)): 42.7 µM; GI50 (KM12): 26.3 µM; TGI (KM12; read-out: pTGI): > 100 µM; GI50 (MDA-MB-435): 18.6 µM; TGI (MDA-MB-435; read-out: pTGI (converted)): 77.6 µM |
| COC(=O)c1cc2ccc(OC)c(OC)c2c(=O)s1 | 108 | 82 | 113 | – | – | – |
| COc1ccc2cc(C(=O)Nc3cc(C)on3)sc(=O)c2c1OC | 52 | 70 | 51 | 3.93 | 12.2 | – |
| O=C(O)c1cc2ccccc2c(=O)s1 | – | – | – | 0.05 | 16.8 | – |
| Cc1c(NC(=O)c2cc3ccccc3c(=O)s2)c(=O)n(-c2ccccc2)n1C | 107 | 52 | 106 | – | – | – |
| CCOC(=O)c1cc2ccccc2c(=O)s1 | – | – | – | -3.91 | 35.8 | – |
| CCOC(=O)c1ccc(NC(=O)c2cc3ccc(OC)c(OC)c3c(=O)s2)cc1 | 105 | 103 | 117 | 20.9 | -0.53 | – |
| O=C(O)CNC(=O)c1cc2ccccc2c(=O)s1 | – | – | – | 0.18 | 10.8 | – |
